Calls of active or inactive are those of the source. The rule behind the calls is not given here.
Columns and labels:
[1] = molecular target: T1, Glucose-6-phosphate 1-dehydrogenase (Saccharomyces cerevisiae S288c, UniProt P11412); assay: Inhibition of yeast G6PD
T1 sequence (P11412 whole entry): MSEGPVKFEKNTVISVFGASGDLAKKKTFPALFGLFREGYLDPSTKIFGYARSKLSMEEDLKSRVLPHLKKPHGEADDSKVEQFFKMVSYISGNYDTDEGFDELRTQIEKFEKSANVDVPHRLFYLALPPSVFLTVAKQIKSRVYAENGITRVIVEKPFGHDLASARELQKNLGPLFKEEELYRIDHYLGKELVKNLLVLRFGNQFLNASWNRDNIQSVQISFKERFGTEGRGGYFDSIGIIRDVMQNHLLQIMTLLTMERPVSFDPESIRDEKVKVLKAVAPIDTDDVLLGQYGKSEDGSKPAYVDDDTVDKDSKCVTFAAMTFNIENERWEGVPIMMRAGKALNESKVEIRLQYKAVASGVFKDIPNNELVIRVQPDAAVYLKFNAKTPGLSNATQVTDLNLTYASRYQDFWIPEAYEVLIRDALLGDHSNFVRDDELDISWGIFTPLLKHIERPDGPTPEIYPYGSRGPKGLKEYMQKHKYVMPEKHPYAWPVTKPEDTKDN

[2] = Inhibition of IDH
[3] = system: 3T3-L1; assay: (§1) Inhibition of G6PD-mediated NADPH production in mouse 3T3-L1 cells; type: cell-based
How it was run: (§2)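 Fully differentiated 3T3-L1 adipocytes were lysed in NETN buffer and spun at 4 °C; supernatants were used at once. 1.0 µg protein was incubated at 30 °C with inhibitor (DMSO <0.2% v/v) in 0.1 mol/L Tris pH 7.5, 150 mmol/L NaCl, 6 mmol/L MgCl2, 0.5 mmol/L G6P, 0.5 mmol/L 6-phosphogluconate and 0.25 mmol/L NADP+. Total NADPH production was normalized to Bradford protein. Values are means of three independent experiments.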

[4] = molecular target: 6-phosphogluconate dehydrogenase, decarboxylating (Saccharomyces cerevisiae) (UniProt P38720); assay: Inhibition of 6PGD
Chain of 6-phosphogluconate dehydrogenase, decarboxylating (Saccharomyces cerevisiae) (P38720 whole entry, looked up): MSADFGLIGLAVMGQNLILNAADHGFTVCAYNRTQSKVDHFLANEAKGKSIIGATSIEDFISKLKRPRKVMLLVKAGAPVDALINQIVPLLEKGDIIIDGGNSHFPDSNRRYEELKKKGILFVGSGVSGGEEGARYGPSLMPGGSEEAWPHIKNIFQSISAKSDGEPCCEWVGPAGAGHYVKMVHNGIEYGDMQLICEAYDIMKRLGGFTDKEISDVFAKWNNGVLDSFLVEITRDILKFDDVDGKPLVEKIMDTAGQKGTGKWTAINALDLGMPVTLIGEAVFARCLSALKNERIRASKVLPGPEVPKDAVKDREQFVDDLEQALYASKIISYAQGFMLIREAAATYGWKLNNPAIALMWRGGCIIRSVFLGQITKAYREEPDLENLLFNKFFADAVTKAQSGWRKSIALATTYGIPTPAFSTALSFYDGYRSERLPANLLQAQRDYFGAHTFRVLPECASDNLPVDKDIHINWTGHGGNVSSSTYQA

[5] = system: 3T3-L1; assay: Ratio of IC50 for yeast G6PD to IC50 for G6PD-mediated NADPH production in mouse 3T3-L1 cells; type: cell-based
[6] = as §1; type: cell-based; how it was run: as §2
[7] = system: Homo sapiens; assay: Plasma concentration in human at 50 mg, po; settings: in vivo
[8] = system: 3T3-L1; assay: Inhibition of G6PD-mediated NADPH production in mouse 3T3-L1 cells at above 100 umol/L; type: cell-based; how it was run: as §2

Question: For `CCOc1cccc(-c2cc(C(=O)N/N=C/c3ccccc3O)[nH]n2)c1`, which IC50 [1] is on record?
Answer: 21.8 µM

Question: For `Oc1cccc(/C=N/NC(=S)N/N=C/c2cccc(O)c2O)c1O`, which IC50 [1] is on record?
Answer: 56.4 µM

Question: For `Oc1cc(O)c2c(c1)O[C@@H](c1ccc(O)c(O)c1)[C@H](O)C2` [(-)-CATECHIN], which IC50 [1] is on record?
Answer: > 1000 µM

Question: And the IC50 [2]?
Answer: > 1000 µM

Question: And the Activity [3]?
Answer: inactive

Question: Which results are given for `O=C(O[C@@H]1Cc2c(O)cc(O)cc2O[C@H]1c1cc(O)c(O)c(O)c1)c1cc(O)c(O)c(O)c1` [GALLOCATECHIN GALLATE]?
Answer: IC50 [4]: 1.45 µM; IC50 [1]: 0.23 µM; Ratio IC50 [5]: 100; IC50 [2]: 2.72 µM; IC50 [6]: 25 µM

Question: Which IC50 [1] does the source give for `Oc1cc(O)c2c(c1)O[C@@H](c1cc(O)c(O)c(O)c1)[C@H](O)C2` [(-)-GALLOCATECHIN] here?
Answer: > 1000 µM

Question: What about the IC50 [2] of the same compound?
Answer: > 1000 µM

Question: And the Activity [3]?
Answer: inactive

Question: Which results are given for `O=C(O[C@@H]1Cc2c(O)cc(O)cc2O[C@@H]1c1ccc(O)c(O)c1)c1cc(O)c(O)c(O)c1` [EPICATECHIN GALLATE]?
Answer: IC50 [4]: 1.21 µM; IC50 [1]: 0.18 µM; Ratio IC50 [5]: 100; IC50 [2]: 10.8 µM; IC50 [6]: 25 µM

Question: For `O=C(O[C@@H]1Cc2c(O)cc(O)cc2O[C@H]1c1ccc(O)c(O)c1)c1cc(O)c(O)c(O)c1` [(-)-CATECHINGALLATE], which IC50 [4] is on record?
Answer: 1.28 µM

Question: What about the IC50 [1] of the same compound?
Answer: 0.24 µM

Question: And the Ratio IC50 [5]?
Answer: 100

Question: And the IC50 [2]?
Answer: 6.62 µM

Question: And the IC50 [6]?
Answer: 25 µM

Question: Which results are given for `O=C(O[C@@H]1Cc2c(O)cc(O)cc2O[C@@H]1c1cc(O)c(O)c(O)c1)c1cc(O)c(O)c(O)c1` [EPIGALOCATECHIN GALLATE]?
Answer: IC50 [4]: 0.72 µM; IC50 [1]: 0.25 µM; concentration [7]: 300 nM; Ratio IC50 [5]: 100; IC50 [2]: 6.44 µM; IC50 [6]: 25 µM

Question: For `Oc1cc(O)c2c(c1)O[C@H](c1ccc(O)c(O)c1)[C@H](O)C2` [(-)-EPICATECHIN], which IC50 [1] is on record?
Answer: > 1000 µM

Question: And the IC50 [2]?
Answer: > 1000 µM

Question: And the Activity [3]?
Answer: inactive

Question: Which inhibition [8] does the source give for `C[C@]12CC[C@H](O)CC1=CC[C@@H]1[C@@H]2CC[C@]2(C)C(=O)CC[C@@H]12` here?
Answer: 40%

Question: For `Oc1cc(O)c2c(c1)O[C@H](c1cc(O)c(O)c(O)c1)[C@H](O)C2` [EPIGALLOCATECHIN], which IC50 [1] is on record?
Answer: > 1000 µM

Question: What about the IC50 [2] of the same compound?
Answer: > 1000 µM

Question: And the Activity [3]?
Answer: inactive

Source: ChEMBL document CHEMBL1143070, “Catechin gallates are NADP+-competitive inhibitors of glucose-6-phosphate dehydrogenase and other enzymes that employ NADP+ as a coenzyme” (Bioorg Med Chem, 2008)
